ChEMBL document CHEMBL1132701, “Orally active isoxazoline glycoprotein IIb/IIIa antagonists with extended duration of action” (J Med Chem, 1999)

What was measured:
Homo sapiens = organism: Homo sapiens; test: The compound was tested for their ability to inhibit ADP-stimulated platelet aggregation in human platelet rich plasma; format: functional
Outline: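 IC50 for inhibition of ADP-induced aggregation in human platelet-rich plasma, determined in three donors.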

Canis familiaris [1] = organism: Canis familiaris; test: The compound was tested for their ability to inhibit ADP-stimulated platelet aggregation in dog platelet rich plasma; format: functional; conditions: Canis lupus familiaris
[2] = target: Integrin alpha-IIb/beta-3 (Canis familiaris); test: Dissociation constant for activated Fibrinogen Receptor
[3] = target: Integrin alpha-IIb/beta-3 (Canis familiaris); test: Dissociation constant for unactivated Fibrinogen Receptor
Canis familiaris [4] = test: Inhibition of ex vivo platelet aggregation in dogs after 24 hr of administration of iv bolus dose of 0.025 mg/kg; format: functional; conditions: Canis lupus familiaris
Outline: (§1)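 Dogs received an iv bolus, mostly 0.025 mg/kg, with some tested at 0.05 mg/kg. Blood was sampled at 1, 5 and 24 h postdose. Ex vivo platelet aggregation was stimulated with ADP (100 μM) and reported as % inhibition; n = 2.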

Canis familiaris [5] = test: Inhibition of ex vivo platelet aggregation in dogs after 24 hr of administration of oral dose of 0.1 mg/kg; conditions: Canis lupus familiaris
Canis familiaris [6] = test: Inhibition of ex vivo platelet aggregation in dogs after 2 hr of administration of oral dose of 0.1 mg/kg; conditions: Canis lupus familiaris
Canis familiaris [7] = test: Inhibition of ex vivo platelet aggregation in dogs after 6 hr of administration of oral dose of 0.1 mg/kg; conditions: Canis lupus familiaris
Canis familiaris [8] = test: Compounds having IC50 values less than 100 nM in the PRP assay were assessed for their ability to inhibit ex vivo platelet aggregation in dogs after 5 hr of administration of iv bolus dose of 0.025 mg/kg; format: functional; conditions: Canis lupus familiaris; outline: as §1
Canis familiaris [9] = test: Inhibition of ex vivo platelet aggregation in dogs after 6 hr of administration of oral dose of 0.1 mg/kg; conditions: Canis lupus familiaris; remark: listed apart in the source
Canis familiaris [10] = test: Inhibition of ex vivo platelet aggregation in dogs after 1 hr of administration of oral dose of 0.1 mg/kg; conditions: Canis lupus familiaris
Integrin alpha-4/beta-1 = Integrin alpha-4/beta-1 (Homo sapiens, UniProt P05556+P13612); test: Inhibitory activity against alpha4-beta1 integrin; format: protein-complex assay
Chain of Integrin alpha-4/beta-1 (P05556 whole entry): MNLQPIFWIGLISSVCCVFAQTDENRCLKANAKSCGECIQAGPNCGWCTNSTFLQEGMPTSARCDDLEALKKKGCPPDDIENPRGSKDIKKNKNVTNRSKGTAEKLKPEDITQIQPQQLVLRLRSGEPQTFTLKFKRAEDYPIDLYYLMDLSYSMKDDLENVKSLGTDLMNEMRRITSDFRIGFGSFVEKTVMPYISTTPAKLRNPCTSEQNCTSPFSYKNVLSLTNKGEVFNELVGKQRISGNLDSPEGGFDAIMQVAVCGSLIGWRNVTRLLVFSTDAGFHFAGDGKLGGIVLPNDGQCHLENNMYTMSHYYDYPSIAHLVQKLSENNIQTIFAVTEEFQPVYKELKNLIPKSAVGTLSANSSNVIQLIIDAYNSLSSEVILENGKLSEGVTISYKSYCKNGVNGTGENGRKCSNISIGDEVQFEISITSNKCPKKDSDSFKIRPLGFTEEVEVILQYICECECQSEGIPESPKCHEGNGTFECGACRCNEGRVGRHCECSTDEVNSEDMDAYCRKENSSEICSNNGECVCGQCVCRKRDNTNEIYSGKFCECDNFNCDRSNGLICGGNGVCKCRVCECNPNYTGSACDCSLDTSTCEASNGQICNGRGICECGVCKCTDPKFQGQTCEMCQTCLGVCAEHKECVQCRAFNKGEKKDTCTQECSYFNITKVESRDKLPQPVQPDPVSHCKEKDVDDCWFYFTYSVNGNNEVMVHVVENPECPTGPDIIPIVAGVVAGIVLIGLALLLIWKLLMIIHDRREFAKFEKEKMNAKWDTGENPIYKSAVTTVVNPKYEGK
Chain of Integrin alpha-4/beta-1 (P13612 whole entry): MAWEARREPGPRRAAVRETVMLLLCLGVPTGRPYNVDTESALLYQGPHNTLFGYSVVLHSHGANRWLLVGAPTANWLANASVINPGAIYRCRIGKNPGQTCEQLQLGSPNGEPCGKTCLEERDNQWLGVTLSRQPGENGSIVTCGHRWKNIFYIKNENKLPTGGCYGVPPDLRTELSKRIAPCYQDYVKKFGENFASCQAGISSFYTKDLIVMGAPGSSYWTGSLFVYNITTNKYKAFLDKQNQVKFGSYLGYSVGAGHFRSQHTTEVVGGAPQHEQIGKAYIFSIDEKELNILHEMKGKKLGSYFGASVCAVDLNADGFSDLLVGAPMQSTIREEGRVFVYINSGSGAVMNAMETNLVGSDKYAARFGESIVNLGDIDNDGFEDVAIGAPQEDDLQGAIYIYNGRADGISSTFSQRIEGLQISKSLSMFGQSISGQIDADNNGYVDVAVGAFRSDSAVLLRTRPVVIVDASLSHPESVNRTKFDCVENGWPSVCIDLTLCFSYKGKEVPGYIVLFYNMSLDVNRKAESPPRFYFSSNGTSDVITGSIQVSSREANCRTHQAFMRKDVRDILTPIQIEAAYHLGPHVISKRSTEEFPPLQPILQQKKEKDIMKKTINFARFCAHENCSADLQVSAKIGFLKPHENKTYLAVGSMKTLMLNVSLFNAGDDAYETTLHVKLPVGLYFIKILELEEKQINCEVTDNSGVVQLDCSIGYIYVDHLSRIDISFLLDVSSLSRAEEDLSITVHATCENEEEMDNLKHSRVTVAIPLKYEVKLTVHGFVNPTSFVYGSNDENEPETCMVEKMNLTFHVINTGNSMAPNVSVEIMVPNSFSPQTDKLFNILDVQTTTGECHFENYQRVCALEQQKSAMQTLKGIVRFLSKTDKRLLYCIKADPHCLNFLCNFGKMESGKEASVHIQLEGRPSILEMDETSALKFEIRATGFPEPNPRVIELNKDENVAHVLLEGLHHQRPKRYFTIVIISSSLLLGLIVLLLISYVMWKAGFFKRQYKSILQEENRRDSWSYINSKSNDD

Canis familiaris [11] = test: Inhibition of ex vivo platelet aggregation in dogs after 6 hr of administration of oral dose of 0.1 mg/kg; conditions: Canis lupus familiaris; remark: listed apart in the source
Canis familiaris [12] = test: Inhibition of ex vivo platelet aggregation in dogs after 1 hr of administration of oral dose of 0.1 mg/kg; format: functional; conditions: Canis lupus familiaris
[13] = target: Integrin alpha-IIb/beta-3 (Canis familiaris); test: Dissociation constant for unactivated Fibrinogen Receptor; remark: listed apart in the source
[14] = target: Integrin alpha-5/beta-1 (Homo sapiens) (UniProt P05556+P08648); test: Inhibitory activity against alpha5-beta1 integrin at 10 uM
[15] = target: Integrin alpha-V/beta-5 (Homo sapiens) (UniProt P06756+P18084); test: Inhibitory activity against alphaV-beta5 integrin at 10 uM; format: protein-complex assay
Canis familiaris [16] = test: Inhibition of ex vivo platelet aggregation in dogs after 24 hr of administration of oral dose of 0.1 mg/kg; format: functional; conditions: Canis lupus familiaris
Integrin alpha-V/beta-3 = Integrin alpha-V/beta-3 (Homo sapiens, UniProt P05106+P06756); test: Inhibitory activity against […] integrin; format: protein-complex assay
Chain of Integrin alpha-V/beta-3 (P05106 27-788 limits assumed): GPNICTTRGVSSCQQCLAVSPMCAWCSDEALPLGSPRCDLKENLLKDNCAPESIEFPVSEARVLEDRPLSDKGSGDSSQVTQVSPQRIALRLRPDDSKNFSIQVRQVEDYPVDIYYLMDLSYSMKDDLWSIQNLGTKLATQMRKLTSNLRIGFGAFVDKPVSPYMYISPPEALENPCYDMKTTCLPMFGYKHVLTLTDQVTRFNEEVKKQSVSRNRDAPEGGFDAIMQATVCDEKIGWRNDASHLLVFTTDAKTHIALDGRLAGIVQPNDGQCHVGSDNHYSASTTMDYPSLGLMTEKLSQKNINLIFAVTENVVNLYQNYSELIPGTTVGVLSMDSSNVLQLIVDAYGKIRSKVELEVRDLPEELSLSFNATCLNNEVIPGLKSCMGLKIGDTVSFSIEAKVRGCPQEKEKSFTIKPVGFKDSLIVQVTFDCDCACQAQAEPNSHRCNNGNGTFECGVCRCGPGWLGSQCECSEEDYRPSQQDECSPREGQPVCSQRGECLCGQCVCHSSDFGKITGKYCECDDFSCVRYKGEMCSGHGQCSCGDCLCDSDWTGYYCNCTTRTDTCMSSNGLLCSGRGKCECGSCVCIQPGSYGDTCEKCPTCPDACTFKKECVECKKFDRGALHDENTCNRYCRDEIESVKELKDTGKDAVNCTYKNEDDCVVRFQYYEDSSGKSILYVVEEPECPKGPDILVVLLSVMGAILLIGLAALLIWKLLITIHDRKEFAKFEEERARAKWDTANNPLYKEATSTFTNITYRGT
Chain of Integrin alpha-V/beta-3 (P06756 31-889 limits assumed): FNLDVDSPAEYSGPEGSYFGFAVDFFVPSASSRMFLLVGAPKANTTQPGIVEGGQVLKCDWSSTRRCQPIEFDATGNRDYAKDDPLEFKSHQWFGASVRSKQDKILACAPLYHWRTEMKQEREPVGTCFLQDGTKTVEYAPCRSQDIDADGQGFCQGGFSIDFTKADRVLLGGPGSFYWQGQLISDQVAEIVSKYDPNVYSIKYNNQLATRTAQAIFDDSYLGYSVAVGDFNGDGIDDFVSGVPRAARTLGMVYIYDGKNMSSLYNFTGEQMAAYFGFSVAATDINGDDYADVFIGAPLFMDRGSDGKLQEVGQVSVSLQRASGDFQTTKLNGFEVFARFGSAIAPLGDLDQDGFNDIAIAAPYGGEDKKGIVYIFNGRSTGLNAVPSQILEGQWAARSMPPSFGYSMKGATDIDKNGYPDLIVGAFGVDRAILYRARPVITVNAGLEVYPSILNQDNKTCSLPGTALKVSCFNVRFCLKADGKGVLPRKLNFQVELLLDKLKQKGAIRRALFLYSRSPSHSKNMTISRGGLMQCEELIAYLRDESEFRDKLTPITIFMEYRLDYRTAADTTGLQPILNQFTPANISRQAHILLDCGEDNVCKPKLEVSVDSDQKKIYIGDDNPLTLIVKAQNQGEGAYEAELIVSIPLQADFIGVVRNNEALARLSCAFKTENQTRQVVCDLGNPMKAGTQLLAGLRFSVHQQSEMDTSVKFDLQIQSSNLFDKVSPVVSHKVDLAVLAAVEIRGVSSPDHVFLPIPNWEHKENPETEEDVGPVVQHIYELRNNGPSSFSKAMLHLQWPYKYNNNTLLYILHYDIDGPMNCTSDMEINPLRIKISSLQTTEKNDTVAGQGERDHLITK
Chain of Integrin alpha-V/beta-3 (P06756 891-1048 limits assumed): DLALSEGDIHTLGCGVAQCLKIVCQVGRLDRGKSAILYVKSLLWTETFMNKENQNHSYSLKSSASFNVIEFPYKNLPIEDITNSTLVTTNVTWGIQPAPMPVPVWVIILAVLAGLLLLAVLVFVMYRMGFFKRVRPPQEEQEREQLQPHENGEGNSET

Canis familiaris [17] = test: Inhibition of ex vivo platelet aggregation in dogs after 24 hr of administration of iv bolus dose of 0.05 mg/kg; format: functional; conditions: Canis lupus familiaris; outline: as §1

Row | SMILES | IC50 (Homo sapiens) | inhibition in vivo at 0.025 mg/kg (Canis familiaris [4]) | other results
1 | Cc1cccc(S(=O)(=O)N(C)[C@@H](CNC(=O)C[C@H]2CC(c3ccc(C(=N)N)cc3)=NO2)C(=O)O)c1 | 95 nM | – | –
2 | N=C(N)c1ccc(C2=NOC(CC(=O)NC[C@H](NS(=O)(=O)c3ccccc3C(F)(F)F)C(=O)O)C2)cc1 (some centres not stated) | – | 45% | –
3 | Cc1ccc(NS(=O)(=O)N[C@@H](CNC(=O)CC2CC(c3ccc(C(=N)N)cc3)=NO2)C(=O)O)cc1 (some centres not stated) | 72 nM | – | –
4 | N=C(N)c1ccc(C2=NO[C@@H](CC(=O)NC[C@H](NS(=O)(=O)c3ccccc3Br)C(=O)O)C2)cc1 | 36 nM | – | inhibition in vivo at 0.1 mg/kg (Canis familiaris [5]): 40%; inhibition in vivo at 0.1 mg/kg (Canis familiaris [6]): 29%; inhibition in vivo at 0.1 mg/kg (Canis familiaris [7]): 73%
5 | Cc1cccc(S(=O)(=O)N[C@@H](CNC(=O)C[C@@H]2CC(c3ccc(C(=N)N)cc3)=NO2)C(=O)O)c1 | 35 nM | – | –
6 | CC(C)NS(=O)(=O)N[C@@H](CNC(=O)CC1CC(c2ccc(C(=N)N)cc2)=NO1)C(=O)O (some centres not stated) | 51 nM | – | –
7 | Cc1nc(C)c(S(=O)(=O)N[C@@H](CNC(=O)CC2CC(c3ccc(C(=N)N)cc3)=NO2)C(=O)O)s1 (some centres not stated) | 36 nM | 8% | inhibition in vivo at 0.025 mg/kg (Canis familiaris [8]): 54%
8 | N=C(N)c1ccc(C2=NOC(CC(=O)NC[C@H](NS(=O)(=O)c3ccc4ccccc4c3)C(=O)O)C2)cc1 (some centres not stated) | 140 nM | – | –
9 | Cc1cccc(S(=O)(=O)N[C@@H](CNC(=O)C[C@H]2CC(c3ccc(C(=N)N)cc3)=NO2)C(=O)O)c1 | 25 nM | 24% | inhibition in vivo at 0.1 mg/kg (Canis familiaris [9]): 94%; inhibition in vivo at 0.1 mg/kg (Canis familiaris [5]): 60%; inhibition in vivo at 0.1 mg/kg (Canis familiaris [10]): 78%
10 | Cc1noc(C)c1S(=O)(=O)N[C@@H](CNC(=O)C[C@H]1CC(c2ccc(C(=N)N)cc2)=NO1)C(=O)O | 29 nM | – | IC50 (Integrin alpha-4/beta-1): > 100000 nM; inhibition in vivo at 0.1 mg/kg (Canis familiaris [11]): 88%; inhibition in vivo at 0.1 mg/kg (Canis familiaris [12]): 54%; Kd [13]: 0.9 nM; inhibition [14]: < 5%; inhibition [15]: < 15%; IC50 (Canis familiaris [1]): 23 nM; inhibition in vivo at 0.1 mg/kg (Canis familiaris [16]): 75%; Kd [2]: 0.6 nM; IC50 (Integrin alpha-V/beta-3): > 10000 nM
11 | CC(C)CNS(=O)(=O)N[C@@H](CNC(=O)CC1CC(c2ccc(C(=N)N)cc2)=NO1)C(=O)O (some centres not stated) | 52 nM | – | –
12 | N=C(N)c1ccc(C2=NOC(CC(=O)NC[C@H](NS(=O)(=O)c3ccccc3Br)C(=O)O)C2)cc1 (some centres not stated) | 36 nM | – | inhibition in vivo at 0.05 mg/kg (Canis familiaris [17]): 100%
13 | CCCS(=O)(=O)N[C@@H](CNC(=O)CC1CC(c2ccc(C(=N)N)cc2)=NO1)C(=O)O (some centres not stated) | 17 nM | – | –
14 | N=C(N)c1ccc(C2=NOC(CC(=O)NC[C@H](NS(=O)(=O)c3cccc4ccccc34)C(=O)O)C2)cc1 (some centres not stated) | 55 nM | – | –

More lines, in order of falling IC50 (Homo sapiens), values ahead:

Row | IC50 (Homo sapiens) | SMILES | inhibition in vivo at 0.025 mg/kg (Canis familiaris [4]) | other results
15 | 130 nM | CCCc1ccc(S(=O)(=O)N[C@@H](CNC(=O)CC2CC(c3ccc(C(=N)N)cc3)=NO2)C(=O)O)cc1 (some centres not stated) | – | –
16 | 130 nM | Cc1ccccc1S(=O)(=O)N[C@@H](CNC(=O)C[C@H]1CC(c2ccc(C(=N)N)cc2)=NO1)C(=O)O | – | inhibition in vivo at 0.1 mg/kg (Canis familiaris [5]): 65%; inhibition in vivo at 0.1 mg/kg (Canis familiaris [10]): 39%; inhibition in vivo at 0.1 mg/kg (Canis familiaris [7]): 92%
17 | 91 nM | N=C(N)c1ccc(C2=NOC(CC(=O)NC[C@H](NS(=O)(=O)c3cccc4nsnc34)C(=O)O)C2)cc1 (some centres not stated) | 0% | –
18 | 89 nM | N=C(N)c1ccc(C2=NO[C@@H](CC(=O)NC[C@H](NS(=O)(=O)c3ccccc3C(F)(F)F)C(=O)O)C2)cc1 | – | –
19 | 81 nM | N=C(N)c1ccc(C2=NOC(CC(=O)NC[C@H](NS(=O)(=O)c3cccc4cccnc34)C(=O)O)C2)cc1 (some centres not stated) | 67% | –
20 | 39 nM | N=C(N)c1ccc(C2=NOC(CC(=O)NC[C@H](NS(=O)(=O)Cc3ccccc3)C(=O)O)C2)cc1 (some centres not stated) | 26% | –
21 | 34 nM | Cc1noc(C)c1S(=O)(=O)N[C@@H](CNC(=O)CC1CC(c2ccc(C(=N)N)cc2)=NO1)C(=O)O (some centres not stated) | 33% | –
22 | 23 nM | Cc1noc(C)c1S(=O)(=O)N[C@H](CNC(=O)C[C@H]1CC(c2ccc(C(=N)N)cc2)=NO1)C(=O)O | – | IC50 (Canis familiaris [1]): 25 nM; Kd [2]: 5.9 nM; Kd [3]: 24.1 nM
